Calls of active or inactive are those of the source. No cut-off for these calls is given here.
What was measured:
A549 [1] = assay: Induction of DNA damage in human A549 cells assessed as gamma-H2AX foci formation at 2 uM after 2 hrs by DAPI staining based immunofluorescence assay; assay type: functional, cell-based
Method in brief: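 A549 cells were treated for 2 h with DMSO as diluent, then fixed. Cells were immunostained with a mouse monoclonal anti-γ-H2AX antibody, with DAPI as DNA counterstain, and γ-H2AX foci were scored by immunofluorescence.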

A549 [2] = assay: Induction of DNA damage in human A549 cells assessed as increase in CHK1 phosphorylation level at 2 uM after 2 hrs by immunoblot analysis; assay type: functional, cell-based
Method in brief: (§1)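 A549 cells were treated for 2 h with DMSO as diluent. Total cell lysates were run on 12% SDS-PAGE and transferred to PVDF. Membranes were blocked in PBST with 5% BSA and immunoblotted for γ-H2AX and pS345 CHK1, with HRP secondary detection.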

A549 [3] = assay: Induction of DNA damage in human A549 cells assessed as increase in gamma-H2AX level at 2 uM after 2 hrs by immunoblot analysis; assay type: functional, cell-based; method in brief: as §1
A549 [4] = assay: Cell cycle arrest in human A549 cells assessed as accumulation at G2/M phase at cytotoxic IC50 after 24 hrs by propidium iodide staining based flow cytometry (reference value: 20.95 +/- 0.8%); assay type: functional
A549 [5] = assay: Cell cycle arrest in human A549 cells assessed as accumulation at S phase at cytotoxic IC50 after 24 hrs by propidium iodide staining based flow cytometry (reference value: 32.37 +/- 1.23%); assay type: functional
A549 [6] = assay: Cell cycle arrest in human A549 cells assessed as accumulation at G0/G1 phase at cytotoxic IC50 after 24 hrs by propidium iodide staining based flow cytometry (reference value: 46.39 +/- 1.75%); assay type: functional
A549 [7] = assay: Cell cycle arrest in human A549 cells assessed as accumulation at G0/G1 phase at 0.5 times cytotoxic IC50 after 24 hrs by propidium iodide staining based flow cytometry (reference value: 46.39 +/- 1.75%); assay type: functional
A549 [8] = assay: Activation of spindle assembly checkpoint in human A549 cells assessed as mitotic index by measuring cells positive for histone H3 phosphorylation at Ser10 residue at cytotoxic IC50 after 8 hrs by FITC staining based immunofluorescence assay (reference value: 3.17 +/- 0.15); assay type: functional
A549 [9] = assay: Activation of spindle assembly checkpoint in human A549 cells assessed as mitotic index by measuring cells positive for histone H3 phosphorylation at Ser10 residue at cytotoxic IC50 after 4 hrs by FITC staining based immunofluorescence assay (reference value: 3.3 +/- 0.17); assay type: functional
Sus scrofa [10] = organism: Sus scrofa; assay: Inhibition of porcine tubulin polymerization after 60 mins by spectrometric method
Method in brief: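 Purified tubulin was incubated at 37 °C with compound at 5, 10 or 20 μM, with DMSO as vehicle. Polymerization was followed as the rise in absorbance at 340 nm over 60 min. Taxol (10 μM) and nocodazole (10 μM) served as controls. Three independent experiments were run.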

A549 [11] = assay: Cell cycle arrest in human A549 cells assessed as accumulation at G2/M phase at 1.5 times cytotoxic IC50 after 24 hrs by propidium iodide staining based flow cytometry (reference value: 20.95 +/- 0.8%); assay type: functional
HCT-116 [12] = assay: Cytotoxicity against human HCT116 cells at 30 uM by MTS assay relative to control; assay type: functional
Method in brief: (§2)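 MTS read-out (CellTiter 96 AQueous One) of proliferation in A549 or HCT-116 cells grown in DMEM with 10% FBS at 37 °C, 5% CO2. Taxol-resistant A549 cells were exposed for 72 h. Compounds were screened at 30 μM versus vehicle, with ≥50% inhibition counted active. Actives were then tested over a concentration range for IC50. Triplicate wells, three independent experiments, mean ± SD.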

HCT-116 [13] = assay: Cytotoxicity against human HCT116 cells by MTS assay; assay type: functional, cell-based; method in brief: as §2
A549 [14] = assay: Activation of spindle assembly checkpoint in human A549 cells assessed as cells positive for histone H3 phosphorylation at Ser10 residue by measuring mitotic cell population at cytotoxic IC50 after 8 hrs by propidium iodide staining based flow cytometry (reference value: 6.9%); assay type: functional
A549 [15] = assay: Cell cycle arrest in human A549 cells assessed as accumulation at G2/M phase after 24 hrs by propidium iodide staining based flow cytometry; assay type: functional
A549 [16] = assay: Antiproliferative activity against human A549 cells after 72 hrs by MTS assay; assay type: functional, cell-based; settings: A549, 72 h; method in brief: as §2
A549 [17] = assay: Induction of DNA damage in human A549 cells assessed as increase in CHK1 phosphorylation level after 12 hrs by immunoblot analysis; assay type: functional, cell-based
Method in brief: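 A549 cells treated 12 h, with camptothecin (2 μM, 2 h) and DMSO as comparators. Total lysates immunoblotted for γ-H2AX and pS345 CHK1.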

MDA-MB-231 = assay: Cytotoxicity against human MDA-MB-231 cells at 30 uM by MTS assay; assay type: functional, cell-based
A549 [18] = assay: Cytotoxicity against human A549 cells by MTS assay; assay type: functional, cell-based; method in brief: as §2
A549 [19] = assay: Activation of spindle assembly checkpoint in human A549 cells assessed as mitotic index by measuring cells positive for histone H3 phosphorylation at Ser10 residue at cytotoxic IC50 after 2 hrs by FITC staining based immunofluorescence assay (reference value: 2.67 +/- 0.21); assay type: functional
A549 [20] = assay: Activation of spindle assembly checkpoint in human A549 cells assessed as cells positive for histone H3 phosphorylation at Ser10 residue by measuring mitotic cell population at cytotoxic IC50 after 4 hrs by propidium iodide staining based flow cytometry (reference value: 6.9%); assay type: functional
A549 [21] = assay: Activation of spindle assembly checkpoint in human A549 cells assessed as increase in BubR1 phosphorylation at cytotoxic IC50 after 6 to 24 hrs by immunoblot analysis; assay type: functional, cell-based
A549 [22] = assay: Induction of DNA damage in human A549 cells assessed as increase in gamma-H2AX level after 12 hrs by immunoblot analysis; assay type: functional, cell-based
Method in brief: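 A549 cells treated for 12 h, with DMSO as diluent; camptothecin at 2 μM for 2 h served as positive control. Total cell lysates were immunoblotted for γ-H2AX (Ser139 phosphorylated H2AX) and pS345 CHK1. Immunofluorescence for γ-H2AX foci with DAPI counterstain was run in parallel.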

A549 [23] = assay: Activation of spindle assembly checkpoint in human A549 cells assessed as cells positive for histone H3 phosphorylation at Ser10 residue by measuring mitotic cell population at cytotoxic IC50 after 16 hrs by propidium iodide staining based flow cytometry (reference value: 6.9%); assay type: functional
A549 [24] = assay: Induction of DNA damage in human A549 cells assessed as gamma-H2AX foci formation after 12 hrs by DAPI staining based immunofluorescence assay; assay type: functional, cell-based
Method in brief: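 A549 cells treated 12 h, with camptothecin (2 μM, 2 h) and DMSO as comparators. Cells fixed and immunostained with mouse monoclonal anti-γ-H2AX, nuclei counterstained with DAPI, foci examined by immunofluorescence.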

HeLa = assay: Cytotoxicity against human HeLa cells at 30 uM by MTS assay; assay type: functional, cell-based
A549 [25] = assay: Activation of spindle assembly checkpoint in human A549 cells assessed as mitotic index by measuring cells positive for histone H3 phosphorylation at Ser10 residue at cytotoxic IC50 after 16 hrs by FITC staining based immunofluorescence assay (reference value: 3.23 +/- 0.15); assay type: functional
A549 [26] = assay: Cell cycle arrest in human A549 cells assessed as accumulation at S phase at 1.5 times cytotoxic IC50 after 24 hrs by propidium iodide staining based flow cytometry (reference value: 32.37 +/- 1.23%); assay type: functional
A549 [27] = assay: Activation of spindle assembly checkpoint in human A549 cells assessed as cells positive for histone H3 phosphorylation at Ser10 residue by measuring mitotic cell population at cytotoxic IC50 after 2 hrs by propidium iodide staining based flow cytometry (reference value: 6.9%); assay type: functional
A549 [28] = assay: Activation of spindle assembly checkpoint in human A549 cells assessed as increase in histone H3 phosphorylation at Ser10 residue at cytotoxic IC50 after 12 to 24 hrs by immunoblot analysis; assay type: functional, cell-based
A549 [29] = assay: Cytotoxicity against human A549 cells at 30 uM by MTS assay relative to control; assay type: functional; method in brief: as §2
A549 [30] = assay: Cell cycle arrest in human A549 cells assessed as accumulation at G0/G1 phase at 1.5 times cytotoxic IC50 after 24 hrs by propidium iodide staining based flow cytometry (reference value: 46.39 +/- 1.75%); assay type: functional
MCF7 = assay: Cytotoxicity against human MCF7 cells at 30 uM by MTS assay; assay type: functional, cell-based
A549 [31] = assay: Cell cycle arrest in human A549 cells assessed as accumulation at G2/M phase at 0.5 times cytotoxic IC50 after 24 hrs by propidium iodide staining based flow cytometry (reference value: 20.95 +/- 0.8%); assay type: functional
HT-29 = assay: Cytotoxicity against human HT-29 cells at 30 uM by MTS assay; assay type: functional, cell-based
A549 [32] = assay: Cell cycle arrest in human A549 cells assessed as accumulation at S phase at 0.5 times cytotoxic IC50 after 24 hrs by propidium iodide staining based flow cytometry (reference value: 32.37 +/- 1.23%); assay type: functional
Sus scrofa [33] = organism: Sus scrofa; assay: Binding affinity to porcine tubulin after overnight incubation by streptavidin pull down assay
Method in brief: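 Purified porcine neuronal tubulin incubated with biotin, biotinylated probe or control probe in NETN buffer at 4 °C. Streptavidin Dynabeads 1 h at 4 °C, six washes, then SDS-PAGE and α-tubulin immunoblot.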

A549 [34] = assay: Binding affinity to tubulin alpha in human A549 cells immunoblot based based pull down assay; assay type: cell-based
Method in brief: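 A549 lysate in NETN buffer incubated with biotin, biotinylated probe or control probe at 4 °C, then streptavidin Dynabeads 1 h at 4 °C. Beads washed six times, bound proteins run on SDS-PAGE and immunoblotted for α-tubulin.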

SMILES: CC[C@@]1(O)C(=O)OCc2c1cc1n(c2=O)Cc2cc3ccccc3nc2-1
- Activity (A549 [1]): Active
- Activity (A549 [2]): Active
- Activity (A549 [3]): Active

SMILES: O=c1[nH]cc(F)c(=O)[nH]1 [FLUOROURACIL]
- Activity (A549 [4]): 8.9%
- Activity (A549 [5]): 59.27%
- Activity (A549 [6]): 29.61%

SMILES: Cc1cc2c(=O)[nH]c(CSC(=S)NCc3ccc(C#N)cc3)nc2s1
- Activity (A549 [7]): 43.91%
- Activity_index (A549 [8]): 15.6
- Activity_index (A549 [9]): 9.67
- inhibition (Sus scrofa [10]): Dose-dependent effect
- Activity (A549 [11]): 61.89%
- Activity (HCT-116 [12]): >=50%
- Activity (A549 [4]): 55.74%
- IC50 (HCT-116 [13]): 22.6 µM
- Activity (A549 [14]): 13.7%
- Activity (A549 [15]): Dose-dependent effect
- IC50 (A549 [16]): 7.31 µM
- Activity (A549 [17]): inactive
- Activity (MDA-MB-231): inactive
- IC50 (A549 [18]): 4.78 µM
- Activity_index (A549 [19]): 6.63
- Activity (A549 [20]): 10.2%
- Activity (A549 [21]): Active
- Activity (A549 [22]): inactive
- Activity (A549 [23]): 19.5%
- Activity (A549 [24]): inactive
- Activity (HeLa): inactive
- Activity_index (A549 [25]): 19.17
- Activity (A549 [5]): 19.85%
- Activity (A549 [6]): 24.24%
- Activity (A549 [26]): 18.45%
- Activity (A549 [27]): 6.9%
- Activity (A549 [28]): Active
- Activity (A549 [29]): >=50%
- Activity (A549 [30]): 17%
- Activity (MCF7): inactive
- Activity (A549 [31]): 23.59%
- Activity (HT-29): inactive
- Activity (A549 [32]): 30.89%

SMILES: Cc1cc2c(=O)[nH]c(CN(CCCNC(=O)CCCC[C@@H]3SC[C@@H]4NC(=O)N[C@@H]43)Cc3ccc(C#N)cc3)nc2s1
- Activity (Sus scrofa [33]): inactive
- Activity (A549 [34]): inactive

SMILES: COc1ccc(CNC(=S)SCc2nc3sc(C)cc3c(=O)[nH]2)c(OC)c1
- Activity (HCT-116 [12]): >=50%
- IC50 (HCT-116 [13]): > 30 µM
- Activity (MDA-MB-231): inactive
- IC50 (A549 [18]): > 30 µM
- Activity (HeLa): inactive
- Activity (A549 [29]): >=50%
- Activity (MCF7): inactive
- Activity (HT-29): inactive
